Test results published in ChEMBL document CHEMBL1212832, “Antiprotozoal steroidal saponins from the marine sponge Pandaros acanthifolium” (J Nat Prod, 2010).
Active and inactive are the calls of the source. No cut-off for these calls is given here.

Legend:
L6 = assay: Cytotoxicity against rat L6 cells after 72 hrs by Alamar blue assay; type: cell-based; settings: l6, 72 h
Method in brief: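 4 × 10^4 L6 cells per well in RPMI 1640 with 10% FBS and L-glutamine, exposed 72 h to seven 3-fold dilutions (90–0.12 µg/mL). Resazurin (Alamar Blue) added for 2 h, fluorescence read at ex 536/em 588 nm.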

Leishmania donovani [1] = assay: Antileishmanial activity against Leishmania donovani (MHOM/ET/67/L82) amastigotes after 72 hrs; type: functional, organism-based; settings: MHOM/ET/67/L82, 72 h
Plasmodium falciparum = assay: Antimalarial activity against chloroquine and pyrimethamine-resistant Plasmodium falciparum K1 assessed as inhibition of [3H]hypoxanthine incorporation after 48 hrs by scintillation counting; type: functional, organism-based
Method in brief: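 K1 strain (chloroquine- and pyrimethamine-resistant) cultured in RPMI 1640 with 5% Albumax II, 0.2% w/v glucose, 0.03% L-glutamine. Two-fold dilution series from DMSO stocks, final DMSO ≤0.25%. 48 h at 37 °C, then 0.1 µCi [3H]-hypoxanthine added and incubated 24 h more. Freeze-stopped at -80 °C, harvested onto glass fiber filters, scintillation counted. IC50 calculated. Chloroquine as standard.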

Trypanosoma cruzi = assay: Trypanocidal activity against trypomastigote form of Trypanosoma cruzi Tulahuen infected in rat L6 cells after 96 hrs; type: functional, organism-based; settings: L6, 96 h
Method in brief: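 L6 cells seeded at 2000 per well in RPMI 1640 with 10% FBS, 2 mM L-glutamine; after 24 h, 5000 trypomastigotes of the LacZ-expressing C2C4 line added. After 48 h, medium replaced with seven 3-fold dilutions (90–0.12 µg/mL) for 96 h.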

[2] = system: Trypanosoma brucei rhodesiense; assay: Trypanocidal activity against Trypanosoma brucei rhodesiense STIB 900 after 72 hrs; type: functional, organism-based; settings: STIB 900, 72 h
Method in brief: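 Bloodstream forms (10^4 per well) in MEM with 25 mM HEPES, extra glucose, non-essential amino acids, 2-mercaptoethanol, pyruvate and 15% heat-inactivated horse serum; seven 3-fold dilutions from 90 to 0.12 µg/mL, 72 h at 37 °C, 5% CO2. Resazurin added for 2–4 h, fluorescence at ex 536/em 588 nm; melarsoprol as standard.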

[3] = biological target: T1, 3-oxoacyl-acyl-carrier protein reductase (Plasmodium falciparum) (UniProt Q965D6); assay: Inhibition of Plasmodium falciparum recombinant FabG at 20 ug/mL by spectrophotometric analysis
T1 sequence (whole entry): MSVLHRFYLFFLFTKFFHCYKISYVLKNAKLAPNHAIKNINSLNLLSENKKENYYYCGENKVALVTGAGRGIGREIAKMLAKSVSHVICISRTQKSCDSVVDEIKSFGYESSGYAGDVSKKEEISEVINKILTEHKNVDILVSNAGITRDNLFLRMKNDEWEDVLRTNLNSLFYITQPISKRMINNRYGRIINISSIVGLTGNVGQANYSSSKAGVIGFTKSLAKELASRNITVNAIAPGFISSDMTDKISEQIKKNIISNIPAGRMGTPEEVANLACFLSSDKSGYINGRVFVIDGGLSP

[4] = Inhibition of Plasmodium falciparum recombinant FabI at 20 ug/mL by spectrophotometric analysis
[5] = biological target: T2, Fatty acid synthase (Plasmodium falciparum) (UniProt Q965D7); assay: Inhibition of Plasmodium falciparum recombinant FabZ at 20 ug/mL by spectrophotometric analysis
T2 sequence (whole entry): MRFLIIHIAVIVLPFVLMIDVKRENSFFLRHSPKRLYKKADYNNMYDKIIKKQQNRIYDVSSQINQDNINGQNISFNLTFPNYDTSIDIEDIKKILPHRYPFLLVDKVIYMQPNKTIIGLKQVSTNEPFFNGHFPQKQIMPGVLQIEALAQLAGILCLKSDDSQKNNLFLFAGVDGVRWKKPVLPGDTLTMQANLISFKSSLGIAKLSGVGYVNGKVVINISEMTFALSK

Leishmania donovani [6] = assay: Ratio of miltefosine IC50 to compound IC50 for Leishmania donovani (MHOM/ET/67/L82) amastigotes

SMILES	Activity (L6) [µM]	IC50 (Leishmania donovani [1]) [µM]	IC50 (Plasmodium falciparum) [µM]	IC50 (Trypanosoma cruzi) [µM]	IC50 [2] [µM]	Activity [3]	Activity [4]	Activity [5]	Ratio IC50 (Leishmania donovani [6])
CC[C@@H](C(=O)C[C@@H](C)C1=C(O)C(=O)[C@@H]2C3=CC[C@H]4C[C@@H](O[C@@H]5O[C@H](C(=O)OC)[C@@H](O)[C@H](O[C@@H]6OC[C@@H](O)[C@H](O)[C@H]6O)[C@H]5O)CC[C@]4(C)[C@H]3CC[C@]12C)C(C)C [METHYL ESTER PANDAROSIDE G]	0.22	0.051	0.39	0.77	0.038	inactive	inactive	inactive	10
CC(C)CC(=O)C[C@@H](C)C1=C(O)C(=O)[C@@H]2[C@@H]3CC[C@H]4C[C@@H](O[C@@H]5O[C@H](C(=O)O)[C@@H](O)[C@H](O)[C@H]5O[C@@H]5O[C@H](CO)[C@@H](O)[C@H](O)[C@H]5O)CC[C@]4(C)[C@H]3CC[C@]12C [PANDAROSIDE C]	> 120	> 120	> 25	> 120	66.4	inactive	inactive	inactive	
COC(=O)[C@H]1O[C@@H](O[C@H]2CC[C@@]3(C)[C@@H](CC[C@H]4[C@H]5C(=O)C(O)=C([C@H](C)CC(=O)CC(C)C)[C@@]5(C)CC[C@@H]43)C2)[C@H](O)[C@@H](O)[C@@H]1O [METHYL ESTER PANDAROSIDE D]	106	13.7	5.1	21.6	40.4	inactive	inactive	inactive	
